Mdm2-MdmX inh: inhibitors of human Mdm2/MdmX interaction; hit rate 3% among 330,000; inhibition, % at 8 µM; SaOS-2 split-luciferase Mdm2/MdmX complementation, luminescence;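 active means inhibition of at least 50% at 8 µM in the primary screen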
Target sequence (O15151 whole entry, looked up): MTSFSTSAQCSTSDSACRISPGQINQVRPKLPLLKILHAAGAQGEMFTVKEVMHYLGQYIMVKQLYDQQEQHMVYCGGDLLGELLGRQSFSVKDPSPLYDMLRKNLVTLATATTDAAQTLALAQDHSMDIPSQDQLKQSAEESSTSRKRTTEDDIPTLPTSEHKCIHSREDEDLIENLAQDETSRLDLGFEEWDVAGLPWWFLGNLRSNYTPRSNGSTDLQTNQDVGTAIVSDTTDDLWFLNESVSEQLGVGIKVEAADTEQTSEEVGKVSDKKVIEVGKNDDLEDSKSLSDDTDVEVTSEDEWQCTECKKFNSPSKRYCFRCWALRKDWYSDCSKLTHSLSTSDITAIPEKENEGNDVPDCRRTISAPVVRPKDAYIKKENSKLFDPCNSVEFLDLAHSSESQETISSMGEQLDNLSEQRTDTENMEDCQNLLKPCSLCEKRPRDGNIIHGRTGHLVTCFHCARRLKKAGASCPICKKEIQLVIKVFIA
Target sequence (Q00987 whole entry, looked up): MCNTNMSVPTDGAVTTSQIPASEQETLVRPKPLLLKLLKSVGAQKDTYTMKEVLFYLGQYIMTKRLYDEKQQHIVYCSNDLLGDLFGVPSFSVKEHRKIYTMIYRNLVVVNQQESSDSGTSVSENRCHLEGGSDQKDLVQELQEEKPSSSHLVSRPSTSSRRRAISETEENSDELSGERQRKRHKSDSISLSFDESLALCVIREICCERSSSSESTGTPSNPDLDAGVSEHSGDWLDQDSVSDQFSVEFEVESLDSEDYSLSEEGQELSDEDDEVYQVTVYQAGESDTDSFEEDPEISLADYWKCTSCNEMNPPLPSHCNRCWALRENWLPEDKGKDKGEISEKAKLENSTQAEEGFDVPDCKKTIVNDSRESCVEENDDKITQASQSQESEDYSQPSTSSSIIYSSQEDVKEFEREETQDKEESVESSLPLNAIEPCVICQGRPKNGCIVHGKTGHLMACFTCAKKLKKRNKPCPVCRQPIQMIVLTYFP
T cruzi repl: blocks replication of Trypanosoma cruzi; inhibition, % (concentration not given with the values); hit rate 1.4% among 300,000; T. cruzi beta-gal in NIH3T3, luminescence, 90 h;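 active means mean inhibition across valid replicates above about 55%, limit read from the data; inconclusive means mean below that limit but half or more replicates reach it; inactive means mean below it, under half of replicates reach it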;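 further: signal also drops with host cell toxicity which is not excluded here; 0% = plate median of DMSO wells and 100% = zero luminescence signal; higher percent means less beta-gal luminescence so fewer parasites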
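Read-out: Parasite load inhibition, % | Test system: Mouse NIH/3T3 fibroblasts infected with β-gal-expressing T. cruzi Tulahuen C4 | Amount: 5,000 cells/well | Medium: DMEM, 2% fetal bovine serum | Signal: GalScreen β-gal luminescence, detergent lysis, 60 min | Timing: 3 h attach, ≥90 h co-culture | Also added: Tulahuen C4 trypomastigotes, 5000/well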
NLRP3 yeast inh: NALP3 inhibition in yeast; Yeast reconstituted NLRP3/ASC/caspase-1, beta-gal luminescence, 24 h; inhibition, % at 10 µM; hit rate 0.39% among 330,000;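 active means inhibition of 50% or more; inactive means inhibition below 50%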;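 further: plate controls were induced DMSO wells for no effect and uninduced yeast grown without galactose for full effect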
Beta apoptosis: beta cell apoptosis inhibition | INS-1E cytokine-induced death, ATP luminescence, 48 h; percent of positive-control rescue, neutral wells zero | protection from apoptosis, % (test concentration not listed) | hit rate 0.8% among 300,000 | AID 435005;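 active means Every replicate reaches about 75%, or at least half do and their mean reaches it too, limit read from the data; inconclusive means At least half of replicates reach the limit but their mean does not; inactive means Under half of replicates reach the limit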;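 further: 0% = cytokine-treated negative control wells and 100% = positive control rescue; higher means more ATP so stronger rescue from cytokine killing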
CSC inhib: cancer stem cell inhibition; AID 2717; inhibition, % at 7.5 µM; cancer stem cell-like cells viability, luminescence; hit rate 1.1% among 300,000; in the data active means inhibition above about 75%; inconclusive means no clear call, values can overlap the other calls; tested in HMLE shEcad cells
Calb FLC: affects C. albicans growth with fluconazole; C. albicans CaCi-2 (fluconazole-resistant clinical isolate) + fluconazole, Alamar Blue growth, 48 h; growth inhibition, % (test concentration not listed); hit rate 0.57% among 300,000;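 active means growth inhibition above about 58% in most replicates, limit read from the data, passing the limit was not always enough; inconclusive means exactly half the replicates above a set limit; inactive means most replicates below a set limit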;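 further: all wells also contain fluconazole at 8 µg/ml as a sub-toxic cotreatment; 0% = median of DMSO wells and 100% = median of geldanamycin control wells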
Active calls of the source: *; u = inconclusive; x = no result shown. Only some compounds are listed: those with a hit (about 5.3% of all), similar ones and a draw of the others.

SMILES	Mdm2-MdmX inh	T cruzi repl	NLRP3 yeast inh	Beta apoptosis	CSC inhib	Calb FLC
O=C(CNc1ccccc1)N/N=C/c1ccc([N+](=O)[O-])cc1	4	-11	1	-3	-1	7
O=C(O)c1cc(-c2ccc(O)cc2)on1	22	-10	8	0	-5	100*
COc1ccc(N(C(=O)c2ccco2)C(C(=O)NC2CCCC2)c2ccncc2)cc1 (configuration not stated)	23	1	21	-4	x	0
COc1cccc(/C=N/Nc2nc3ccccc3n3cnnc23)c1O	34	14	9	119*	57	-3
CCc1ccc(-c2nc(CN3CCCC(C(=O)NCCc4ccc(OC)c(OC)c4)C3)c(C)o2)cc1 (configuration not stated)	22	59*	0	1	-2	3
Cc1cc(Sc2nc(N)ncc2[N+](=O)[O-])ncn1	14	61*	26	-13	15	105*
COc1ccc(N(CC(=O)NCCC2=CCCCC2)S(=O)(=O)c2ccccc2F)cc1	14	4	5	2	-12	2
O=C(/C=C/c1cccs1)NC(=S)NNC(=O)c1ccccc1O	35	-15	48	31	x	118*
COc1ccc(C(=O)Nc2cccc(/C=C/c3nc4ccccc4c(=O)[nH]3)c2)cc1	34	17	-1	42	78*	7
CCOC(=O)N1CCN(CC(O)c2c[nH]c3ccc(OC)cc23)CC1 (configuration not stated)	-20	1	-13	-3	-15	7
Cc1ccc(CNC(=O)C(N=C2NS(=O)(=O)c3ccccc32)C(C)C)cc1 (configuration not stated)	-16	x	22	-3	16	x
CCCCCCC(=O)N1C/C=C\C(c2ccc(OC)cc2)N(Cc2ccc(F)cc2)C(=O)C1 (configuration not stated)	2	-7	7	-4	2	-3
COc1cc(/C=C/c2[nH]c(=O)[nH]c(=O)c2[N+](=O)[O-])ccc1OCCC(C)C	2	-3	16	10	77*	-10
CN(C)CCN(C(=O)c1ccc2c(c1)OCCO2)c1nc2ccc(Cl)cc2s1	-29	57*	36	-10	3	-9
Cc1ccc(N(Cc2ccccc2)C(=O)c2cccc(S(=O)(=O)N3CCN(C)CC3)c2)cc1	16	28	9	-2	-17	-3
COc1ccc(-c2nnn(CC(=O)N(CCN3CCOCC3)C(C(=O)NC3CCCCC3)c3ccco3)n2)cc1 (configuration not stated)	-2	12	19	-3	-5	45
Cc1nc(-c2ccccn2)nc(N(C)c2ccccc2)c1Cl	26	59*	37	x	x	-14
O=C(NC1CCCN(CCc2ccccc2)C1)C1CCCC1 (configuration not stated)	-21	55*	20	x	-1	3
COc1ccccc1NS(=O)(=O)c1cccc(NC(=O)c2sc3ccccc3c2Cl)c1	17	78*	12	2	x	-5
Cc1onc(-c2ccccc2)c1C(=O)N/N=C(\N)COc1ccc(Cl)cc1	3	-8	3	11	1	86*
CN(Cc1ccccc1)S(=O)(=O)c1ccc(C(=O)Nc2nnc(C3CC3)o2)cc1	33	37	-2	5	13	85*
CNC(C)C(=O)NC(C(=O)N1CCCC1C(=O)NC1CCCc2ccccc21)C(C)C (configuration not stated)	-3	x	12	52	13	x
CCOc1ccc(OCCC(=O)N(CCC2=CCCCC2)c2c(N)n(Cc3ccccc3)c(=O)[nH]c2=O)cc1	21	11	17	11	-2	4
CCOc1ccccc1N1CCN(C(=O)C2=CC=CN3CCS(=O)(=O)N=C23)CC1	-8	x	6	1	-17	x
O=C(Nc1nc2cc3c(cc2s1)OCO3)c1ccco1	x	-4	x	x	x	-2
SMILES	Mdm2-MdmX inh	T cruzi repl	NLRP3 yeast inh	Beta apoptosis	CSC inhib	Calb FLC
C/C(N)=C(/C#N)C(=O)CSc1n[nH]c(-c2cccs2)n1	4	-4	4	-6	-27	-19
C=CCC[C@H](Cc1ccc(F)cc1)C(=O)OC[C@H](Cc1c[nH]c2ccccc12)NC(=O)[C@H](CC=C)CC(=O)NCCO	33	x	5	-5	7	x
CCCCCCSc1ccc(-c2nc3ccc(C)cn3c2NCc2ccccc2)cc1OC	49	56*	19	40	69	0
CCC(C)[C@H](NC(=O)Nc1cccc(Cl)c1)C(=O)O (some centres not stated)	2	-18	-3	2	-14	-1
O=C(N/N=C/c1ccc([N+](=O)[O-])s1)c1ccccc1	37	48	8	-1	x	17
CCN1CCN(c2ccc(S(=O)(=O)N3CCOCC3)cc2NC(=O)c2ccc(Cl)s2)CC1	27	69*	13	-3	-13	-3
O=[N+]([O-])c1ccc(NC(=S)N2CCOCC2)cc1	30	-8	4	-4	-2	-32
CCCCSc1nc2ccc(Nc3nc(N4CCOCC4)nc(N4CCOCC4)n3)cc2s1	7	57*	5	9	-9	-1
O=C(Nc1nnc(-c2ccco2)o1)c1ccc(Cl)cc1	27	51	-1	2	47	102*
CCOC(=O)c1c(N)sc2c(OCC)c(Br)ccc12	2	39	24	10	79*	29
CCOC(=O)COc1ccc2ccccc2c1/C=C/[N+](=O)[O-]	x	11	x	106*	-8	66
O=C(NC1CCCc2ccccc21)c1ccccc1 (configuration not stated)	18	-1	9	x	x	3
COc1ccc(-c2cccc(C3CC=CC4C3C(=O)N(Cc3ccccc3)C4c3cc(C)ccc3F)c2)cc1 (configuration not stated)	33	23	6	x	x	-13
Cc1nn(-c2cccc(C(F)(F)F)c2)c(Cl)c1/C=N/Nc1cccc(C(=O)O)c1	x	-4	x	13	25	15
CN1CCN(CC2(O)CCN(S(=O)(=O)c3ccc(Cl)cc3)CC2)CC1	-25	72*	-7	0	-5	15
COc1ccc(-c2nn(CCC(=O)O)cc2/C=C2\SC(N)=NC2=O)cc1OC	4	-21	12	-1	-2	-7
Cc1nc2ccccc2n1CCc1nc2c3ccccc3nc(SCC(=O)NCc3ccco3)n2n1	13	-1	-2	-1	x	16
O=C(OCC(=O)N(c1ccccc1)C1CCCCC1)c1ccc(CO)cc1	-9	x	16	2	60	x
CN1CCC(N(C)CC(=O)Nc2cccc(Oc3ccccc3)c2)CC1	3	62*	-8	-4	53	-3
O=C(c1cc(-c2ccc(O)cc2)on1)N1CCN(c2ccc(F)cc2)CC1	6	-6	27	1	111*	1
Nc1nc(-c2ccccn2)nc(N)c1Cc1ccccc1F	7	82*	3	20	-13	21
O=C(c1cc(COc2cccc3cnccc23)on1)N1CCC(c2ccccc2Cl)C1 (configuration not stated)	27	63*	-2	44	57	4

Source: PubChem BioAssay (several laboratories)
